For data set [1] the following is noted: mouse, in vivo, cited from earlier work.
For another data set, the system named is lung tumor tissue. Kind of data set: Hematoxylin and eosin staining of lung tumor tissue. It is filed as in vivo, Nu/nu mice.
For another data set, the system named is SOX2. Description: Western blot of tumor lysates: SOX2. The class given is in vivo, Nu/nu mice. An outline of the steps: (§1)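 Nu/nu mice bearing H1650 cancer-stem-cell tumours got vehicle or test compound by oral gavage, solution or self-emulsified form, 20 mg/kg (solution every other day). Tumour nodules were lysed in RIPA pH 8.0 with protease inhibitor; 50 µg protein (BCA) on 10% SDS-PAGE, nitrocellulose, 5% milk/TBST block, antibodies 1:1000, HRP secondary. Signal normalised to β-actin; three replicates, mean ± SEM, one-way ANOVA with Tukey test.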
(In western blotting, separated proteins are transferred to a membrane and probed.)

A short description of data set [2]: Pharmacokinetics / bioavailability in dogs. It is filed as in vivo.
The next data set concerns Bcl-2. Kind of data set: Western blot of tumor lysates: Bcl-2. The class given is in vivo, Nu/nu mice. The note with it: densitometry. In a few lines:
as §1

The subject of the next data set is Nanog. Kind of data set: Western blot of tumor lysates: Nanog. It is filed as in vivo, Nu/nu mice.
The next data set deals with NF-КB. Description: Western blot of tumor lysates: NF-КB. The class given is in vivo, Nu/nu mice. In a few lines: as §1
The subject of another data set is Caco-2 monolayers. Description: Caco-2 permeability study. It is filed as in vitro ADME.
Data set [3] concerns H1650 cancer stem cell orthotopic lung tumor. The class given is in vivo. The note with it: 20 mg/kg oral gavage, 30 days treatment.
The next data set is described as follows: In vitro release study. The class given is physicochemical. The following applies: in 24 h, distilled water, 37 °C, 50 rpm. An outline of the steps: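 Test formulation equivalent to 2 mg drug stirred in USP apparatus II with 200 ml distilled water, […], paddle 50 rpm. At set intervals, 1 ml aliquots were withdrawn, filtered and assayed by HPLC, with fresh medium replaced each time.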

The test system of data set [4] is H1650 cancer stem cell xenograft tumor. It is filed as in vivo. The note with it: 20 mg/kg oral gavage.
Data set [5] deals with CSCs. The following applies: cited from earlier work.
Data set [6] deals with CSCs. The note with it: cited from earlier work. The source holds these as a separate data set.
Setting [7] is: i.v. bolus 0.5 mg/kg, two-compartment model.

With `COc1ccc(C(c2c[nH]c3ccccc23)c2c[nH]c3ccccc23)cc1` [DIM-5], the Oral bioavaibility in data set [1] is reported as 39%.

As to 3, 3-Diindolylmethane-14 [DIM-14], in the data set on lung tumor tissue (all groups), the “histological examination of lungs and tracheobronchial epithelium” value was “no signs of inflammation or edema”. The “tumor microvessels (H & E histology)” value with lung tumor tissue (treated tumors versus untreated mice) is recorded as “only occasional, isolated microvessels”. In addition, the “reduction of relative SOX2 expression versus untreated control” value with SOX2 worked out at 1.9 fold. Moreover, in data set [2] (i.v. bolus 0.5 mg/kg), the “Volume of distribution (Vd)” value is 0.321 L/kg and the “Volume of distribution at steady state (Vdss)” value was 0.319 L/kg. For the same molecule, in [2] (setting [7]), the “K10 (elimination from central compartment)” value was determined as 0.003 L/h and the “K21 (peripheral to central compartment)” value was found to be 0.15 L/h. Further, the absolute oral bioavailability in data set [2] (oral 3.33 mg/kg) is reported as less than 10%. In addition, in the data set on Bcl-2, the “reduction of β-actin relative Bcl-2 expression versus untreated control tumors” value was 1.8 fold. In the data set with Nanog, the “decrease of relative Nanog expression versus untreated control” value turned out to be 2.4 fold. Further, in the data set on NF-КB, the “expression of NF-КB” value is reported as “significantly down regulated”. In the data set with Caco-2 monolayers (Caco-2, donor pH 6.5, acceptor pH 7.4), the “average Peff, A–B” value was “approximately 0.26 ± 0.05 × 10^−6 cm/s”. The “average Peff, B–A” value in the data set with Caco-2 monolayers (Caco-2, secretory direction) is 0.41 ± 0.09 × 10^−6 cm/s. In addition, in data set [3], the “decrease in average number of tumor nodules versus control” value stood at 22%, the “decrease in lung tumor volumes” value is listed as 34% and the “decrease in lung tumor weights versus vehicle control” value was determined as 24%. Besides, the drug release in the data set “In vitro release study” is ~ 10%. In data set [4], the “decrease in average number of tumor nodules versus control” value turned out to be 29%, the “decrease in lung tumor volumes” value was 29% and the “decrease in lung tumor weights versus vehicle control” value came to 30%.

With `Clc1ccc(C(c2c[nH]c3ccccc23)c2c[nH]c3ccccc23)cc1` [DIM-12], in data set [1], the Oral bioavaibility is listed as 42%.

As for `Oc1ccc(C(c2c[nH]c3ccccc23)c2c[nH]c3ccccc23)cc1` [DIM-8], the “time to reach Cmax (Tmax)” value in data set [1] (po) is “about 60 min”. Besides, the Oral bioavaibility in data set [1] is listed as 6%.

As to `CN(C)C(=N)N=C(N)N` [Metformin], the “concentrations at which it works against CSCs” value with CSCs [5] is 100 to 300 µM.

`CC[C@@H](C(=O)[C@@H](C)[C@@H](O)[C@H](C)[C@@H]1O[C@@H]([C@@H](CC)C(=O)O)CC[C@@H]1C)[C@H]1O[C@]2(C=C[C@@H](O)[C@]3(CC[C@@](C)([C@H]4CC[C@](O)(CC)[C@H](C)O4)O3)O2)[C@H](C)C[C@@H]1C` [salinomycin]: in the data set on CSCs [6], the “reduction of the proportion of CSCs relative to paclitaxel” value is “more than 100 fold”.

On to Lucifer Yellow [reference compound], for which the “mean permeability of paracellular control” value in the data set on Caco-2 monolayers (Caco-2) is less than 0.15 ×10⁻⁶ cm/s.

The record behind these values is paper PMC5645071 (Journal of controlled release : official journal of the …, 2015).
